Test results published in ChEMBL document CHEMBL1158358, “Synthesis, antimicrobial and cytotoxic activities of some 5-arylidene-4-thioxo-thiazolidine-2-ones” (Eur J Med Chem, 2009).
Values after ≈ are worked out from the molar mass of the structure shown.

What was measured:
Type in all cases: functional
[1] = system: HEp-2; assay: Cytotoxicity against human Hep2 cells at 10 ug/mL after 72 hrs by MTT assay; conditions: HEp-2, 72 h, read-out: GI
Method in brief: (§1)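 MTT antiproliferative assay. Cells were diluted to 10⁵ cells/mL in 96-well plates and preincubated for 24 h at 37 °C in humid 5% CO₂. Compounds or vincristine (reference) were then added. Formazan was dissolved and OD read at 540 nm, compared with medium-only control cells. Run in triplicate.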

[2] = system: Candida albicans; assay: Antimicrobial activity against Candida albicans UFPEDA 1007 after 48 hrs by twofold serial dilution technique; conditions: UFPEDA 1007, 48 h
Method in brief: (§2)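 MIC was determined by twofold serial dilution. Bacteria were tested in plates at 10⁵ CFU/plate and read after 20 h. C. albicans was tested in tubes at 10³ CFU/tube and read after 48 h. All incubations were at 35 °C. Medium plus DMSO served as the negative control.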

[3] = system: Staphylococcus aureus; assay: Antimicrobial activity against multidrug-resistant Staphylococcus aureus H.C. 20489 isolate after 20 hrs by twofold serial dilution technique; conditions: H.C. 20489, 20 h
Method in brief: (§3)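 Twofold serial dilution MIC in agar plates against Gram-positive strains and multidrug-resistant clinical isolates. Inoculum applied was 10⁵ CFU/plate. Plates with culture medium plus DMSO served as negative control. MIC was read after incubation at 35 °C for 20 h.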

[4] = system: Staphylococcus; assay: Antimicrobial activity against coagulase-negative Staphylococcus H.A.M. 278 isolate after 20 hrs by twofold serial dilution technique; conditions: H.A.M. 278, 20 h; method in brief: as §2
[5] = system: Mycolicibacterium smegmatis; assay: Antimicrobial activity against Mycobacterium smegmatis UFPEDA 71 after 20 hrs by twofold serial dilution technique; conditions: UFPEDA 71, 20 h; method in brief: as §2
[6] = system: Staphylococcus aureus; assay: Antimicrobial activity against multidrug-resistant Staphylococcus aureus H.C. 20981 isolate after 20 hrs by twofold serial dilution technique; conditions: H.C. 20981, 20 h; method in brief: as §3
[7] = system: NCI-H292; assay: Cytotoxicity against human NCI-H292 cells at 1.25 ug/mL after 72 hrs by MTT assay; conditions: NCI-H292, 72 h, read-out: GI; method in brief: as §1
[8] = system: Enterococcus faecalis; assay: Antimicrobial activity against multidrug-resistant Enterococcus faecalis H.C. 21752 isolate after 20 hrs by twofold serial dilution technique; conditions: H.C. 21752, 20 h; method in brief: as §3
[9] = system: NCI-H292; assay: Cytotoxicity against human NCI-H292 cells at 2.5 ug/mL after 72 hrs by MTT assay; conditions: NCI-H292, 72 h, read-out: GI; method in brief: as §1
[10] = system: Escherichia coli; assay: Antimicrobial activity against Escherichia coli UFPEDA 224 at 300 ug/disk after 24 hrs by disk diffusion method; conditions: UFPEDA 224, 24 h, read-out: IZ
Method in brief: (§4)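 Preliminary screen by disk diffusion. Paper disks (6 mm) holding 300 µg of compound were placed on agar plates inoculated with a standardized microbial suspension. DMSO-only disks served as negative controls. A mean inhibition zone below 7 mm was scored as no sensitivity. Values are means, n = 3.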

[11] = system: Micrococcus luteus; assay: Antimicrobial activity against Micrococcus luteus UFPEDA 06 at 300 ug/disk after 24 hrs by disk diffusion method; conditions: UFPEDA 06, 24 h, read-out: IZ; method in brief: as §4
[12] = system: Serratia marcescens; assay: Antimicrobial activity against Serratia marcescens UFPEDA 398 at 300 ug/disk after 24 hrs by disk diffusion method; conditions: UFPEDA 398, 24 h, read-out: IZ; method in brief: as §4
[13] = system: Staphylococcus aureus; assay: Antimicrobial activity against multidrug-resistant Staphylococcus aureus H.C. 20794 isolate after 20 hrs by twofold serial dilution technique; conditions: H.C. 20794, 20 h; method in brief: as §3
[14] = system: Staphylococcus; assay: Antimicrobial activity against coagulase-negative Staphylococcus H.A.M. 338 isolate after 20 hrs by twofold serial dilution technique; conditions: H.A.M. 338, 20 h; method in brief: as §2
[15] = system: Mycolicibacterium smegmatis; assay: Antimicrobial activity against Mycobacterium smegmatis UFPEDA 71 at 300 ug/disk after 24 hrs by disk diffusion method; conditions: UFPEDA 71, 24 h, read-out: IZ; method in brief: as §4
[16] = system: Enterococcus faecalis; assay: Antimicrobial activity against multidrug-resistant Enterococcus faecalis H.C. 21944 isolate after 20 hrs by twofold serial dilution technique; conditions: H.C. 21944, 20 h; method in brief: as §3
[17] = system: Pseudomonas aeruginosa; assay: Antimicrobial activity against Pseudomonas aeruginosa UFPEDA 39 at 300 ug/disk after 24 hrs by disk diffusion method; conditions: UFPEDA 39, 24 h, read-out: IZ; method in brief: as §4
[18] = system: Staphylococcus aureus; assay: Antimicrobial activity against multidrug-resistant Staphylococcus aureus H.C. 21036 isolate after 20 hrs by twofold serial dilution technique; conditions: H.C. 21036, 20 h; method in brief: as §3
[19] = system: HEp-2; assay: Cytotoxicity against human Hep2 cells at 1.25 ug/mL after 72 hrs by MTT assay; conditions: HEp-2, 72 h, read-out: GI; method in brief: as §1
[20] = system: Staphylococcus aureus; assay: Antimicrobial activity against Staphylococcus aureus UFPEDA 01 at 300 ug/disk after 24 hrs by disk diffusion method; conditions: UFPEDA 01, 24 h, read-out: IZ; method in brief: as §4
[21] = system: Enterococcus faecalis; assay: Antimicrobial activity against Enterococcus faecalis UFPEDA 138 after 20 hrs by twofold serial dilution technique; conditions: UFPEDA 138, 20 h; method in brief: as §2
[22] = system: NCI-H292; assay: Cytotoxicity against human NCI-H292 cells at 10 ug/mL after 72 hrs by MTT assay; conditions: NCI-H292, 72 h, read-out: GI; method in brief: as §1
[23] = system: Micrococcus luteus; assay: Antimicrobial activity against Micrococcus luteus UFPEDA 06 after 20 hrs by twofold serial dilution technique; conditions: UFPEDA 06, 20 h; method in brief: as §2
[24] = system: Bacillus subtilis; assay: Antimicrobial activity against Bacillus subtilis UFPEDA 16 after 20 hrs by twofold serial dilution technique; conditions: UFPEDA 16, 20 h; method in brief: as §2
[25] = system: NCI-H292; assay: Cytotoxicity against human NCI-H292 cells at 5 ug/mL after 72 hrs by MTT assay; conditions: NCI-H292, 72 h, read-out: GI; method in brief: as §1
[26] = system: Bacillus subtilis; assay: Antimicrobial activity against Bacillus subtilis UFPEDA 16 at 300 ug/disk after 24 hrs by disk diffusion method; conditions: UFPEDA 16, 24 h, read-out: IZ; method in brief: as §4
[27] = system: Candida albicans; assay: Antimicrobial activity against Candida albicans UFPEDA 1007 at 300 ug/disk after 48 hrs by disk diffusion method; conditions: UFPEDA 1007, 48 h, read-out: IZ; method in brief: as §4
[28] = system: Staphylococcus aureus; assay: Antimicrobial activity against multidrug-resistant Staphylococcus aureus H.C. 21141 isolate after 20 hrs by twofold serial dilution technique; conditions: H.C. 21141, 20 h; method in brief: as §3
[29] = system: Staphylococcus aureus; assay: Antimicrobial activity against multidrug-resistant Staphylococcus aureus H.C. 20905 isolate after 20 hrs by twofold serial dilution technique; conditions: H.C. 20905, 20 h; method in brief: as §3
[30] = system: Enterococcus faecalis; assay: Antimicrobial activity against multidrug-resistant Enterococcus faecalis H.C. 24962 isolate after 20 hrs by twofold serial dilution technique; conditions: H.C. 24962, 20 h; method in brief: as §3
[31] = system: Staphylococcus aureus; assay: Antimicrobial activity against Staphylococcus aureus UFPEDA 01 after 20 hrs by twofold serial dilution technique; conditions: UFPEDA 01, 20 h; method in brief: as §3
[32] = system: HEp-2; assay: Cytotoxicity against human Hep2 cells at 2.5 ug/mL after 72 hrs by MTT assay; conditions: HEp-2, 72 h, read-out: GI; method in brief: as §1
[33] = system: Enterococcus faecalis; assay: Antimicrobial activity against multidrug-resistant Enterococcus faecalis H.C. 24708 isolate after 20 hrs by twofold serial dilution technique; conditions: H.C. 24708, 20 h; method in brief: as §3
[34] = system: HEp-2; assay: Cytotoxicity against human Hep2 cells at 5 ug/mL after 72 hrs by MTT assay; conditions: HEp-2, 72 h, read-out: GI; method in brief: as §1
[35] = system: Enterococcus faecalis; assay: Antimicrobial activity against Enterococcus faecalis UFPEDA 138 at 300 ug/disk after 24 hrs by disk diffusion method; conditions: UFPEDA 138, 24 h, read-out: IZ; method in brief: as §4

For O=C1NC(=S)/C(=C/c2ccc(Br)cc2)S1, the inhibition of growth at 10 µg/mL [1] was 18.2%, the MIC [2] was 32 µg/mL (≈ 107 µM) and the MIC [3] was 4 µg/mL (≈ 13.3 µM). For the same compound, the MIC [4] was 4 µg/mL (≈ 13.3 µM), the MIC [5] was 4 µg/mL (≈ 13.3 µM) and the MIC [6] was 4 µg/mL (≈ 13.3 µM). The inhibition of growth at 1.25 µg/mL [7] was 1.1%, the MIC [8] was 8 µg/mL (≈ 26.6 µM) and the inhibition of growth at 2.5 µg/mL [9] was 1.19%. For the same compound, the zone of inhibition at 300 µg/disc [10] was under 7 mm, the zone of inhibition at 300 µg/disc [11] was 21 mm and the zone of inhibition at 300 µg/disc [12] was under 7 mm. For the same compound, the MIC [13] was 2 µg/mL (≈ 6.66 µM), the MIC [14] was 4 µg/mL (≈ 13.3 µM) and the zone of inhibition at 300 µg/disc [15] was 17 mm. It also gave an MIC [16] of 8 µg/mL (≈ 26.6 µM), a zone of inhibition at 300 µg/disc [17] of under 7 mm and an MIC [18] of 4 µg/mL (≈ 13.3 µM). For the same compound, the inhibition of growth at 1.25 µg/mL [19] was -3.16%, the zone of inhibition at 300 µg/disc [20] was 23 mm and the MIC [21] was 16 µg/mL (≈ 53.3 µM). It also gave an inhibition of growth at 10 µg/mL [22] of 36.5%, an MIC [23] of 8 µg/mL (≈ 26.6 µM) and an MIC [24] of 2 µg/mL (≈ 6.66 µM). It also gave an inhibition of growth at 5 µg/mL [25] of 16.6%, a zone of inhibition at 300 µg/disc [26] of 18 mm and a zone of inhibition at 300 µg/disc [27] of 15 mm. It also gave an MIC [28] of 4 µg/mL (≈ 13.3 µM), an MIC [29] of 4 µg/mL (≈ 13.3 µM) and an MIC [30] of 8 µg/mL (≈ 26.6 µM). The MIC [31] was 4 µg/mL (≈ 13.3 µM), the inhibition of growth at 2.5 µg/mL [32] was -0.36% and the MIC [33] was 8 µg/mL (≈ 26.6 µM). The inhibition of growth at 5 µg/mL [34] was 15.4% and the zone of inhibition at 300 µg/disc [35] was 17 mm.
O=C1NC(=S)/C(=C/c2cccc(F)c2)S1 gave an inhibition of growth at 10 µg/mL [1] of 20.9%, an MIC [2] of 64 µg/mL (≈ 267 µM) and an MIC [3] of 2 µg/mL (≈ 8.36 µM). It also gave an MIC [4] of 16 µg/mL (≈ 66.9 µM), an MIC [5] of 32 µg/mL (≈ 134 µM) and an MIC [6] of 2 µg/mL (≈ 8.36 µM). For the same compound, the inhibition of growth at 1.25 µg/mL [7] was 2.1%, the MIC [8] was 16 µg/mL (≈ 66.9 µM) and the inhibition of growth at 2.5 µg/mL [9] was 3.43%. It also gave a zone of inhibition at 300 µg/disc [10] of under 7 mm, a zone of inhibition at 300 µg/disc [11] of 27 mm and a zone of inhibition at 300 µg/disc [12] of under 7 mm. It also gave an MIC [13] of 2 µg/mL (≈ 8.36 µM), an MIC [14] of 16 µg/mL (≈ 66.9 µM) and a zone of inhibition at 300 µg/disc [15] of 20 mm. For the same compound, the MIC [16] was 8 µg/mL (≈ 33.4 µM), the zone of inhibition at 300 µg/disc [17] was under 7 mm and the MIC [18] was 2 µg/mL (≈ 8.36 µM). The inhibition of growth at 1.25 µg/mL [19] was 0.84%, the zone of inhibition at 300 µg/disc [20] was 28 mm and the MIC [21] was 32 µg/mL (≈ 134 µM). For the same compound, the inhibition of growth at 10 µg/mL [22] was 26.8%, the MIC [23] was 16 µg/mL (≈ 66.9 µM) and the MIC [24] was 16 µg/mL (≈ 66.9 µM). For the same compound, the inhibition of growth at 5 µg/mL [25] was 13.1%, the zone of inhibition at 300 µg/disc [26] was 20 mm and the zone of inhibition at 300 µg/disc [27] was 16 mm. The MIC [28] was 16 µg/mL (≈ 66.9 µM), the MIC [29] was 2 µg/mL (≈ 8.36 µM) and the MIC [30] was 8 µg/mL (≈ 33.4 µM). It also gave an MIC [31] of 4 µg/mL (≈ 16.7 µM), an inhibition of growth at 2.5 µg/mL [32] of 7.03% and an MIC [33] of 8 µg/mL (≈ 33.4 µM). It also gave an inhibition of growth at 5 µg/mL [34] of 19.8% and a zone of inhibition at 300 µg/disc [35] of 22 mm.
